This note sets out measurements from PubChem BioAssay.

Structures are written as SMILES. The source made the active and inactive calls.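 Rule for the calls: active = growth inhibition above 25% in both replicates, a cutoff set 3 SD above the mean; inconclusive = above 25% in only one replicate; inactive = the rest.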

The test is described as follows: S. cerevisiae growth inhibition in permissive medium (OD615), pilot counter-assay for S. cerevisiae lifespan shortening project, permissive growth control (AID 705). As to conditions: OD615, 24 h, at 10 µM, stronger effect = higher value. An outline of the steps:
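Test system: Saccharomyces cerevisiae strain carrying genetically modified DeaD replicative-lifespan system; buffer or medium: SC raffinose/galactose permissive medium; dosing: one dose 10 µM, DMSO 0.25% final; times: 24 h exposure, 30 °C; measured by: OD at 615 nm; read-out basis: growth inhibition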
With `CSc1ccc(S(=O)(=O)N2CCN(Cc3ccc4c(c3)OCO4)CC2)cc1`, the growth inhibition was -2.74% (inactive).
As for `Cc1ccc(F)c(NC(=O)C2CCCCC2C(=O)O)c1` (centres undefined), the figure is 1.12% (inactive); as for `CC(=O)c1sc(NC(=O)c2ccco2)nc1-c1ccccc1`, -6.58% (inactive).
Under `CCn1c(C(C)NC(=O)Cc2ccccc2)nc2ccccc21` (centres undefined) stands -12.2% (inactive); under `CCOC(=O)N1CCN(C(=O)Cn2ncc3ccccc32)CC1`, -14.3% (inactive); under `CCCCCn1c(CNC(=O)CCC)nc2ccccc21`, -7.29% (inactive).
As for `COc1ccc(-n2ncc3c(N4CCCCC4)ncnc32)cc1`, the figure is -12.2% (inactive); as for `O=C(c1cccc(S(=O)(=O)N2CCCC2)c1)c1cccc(S(=O)(=O)N2CCCC2)c1`, -6.99% (inactive); as for `CC(C)Cc1nnc(NC(=O)CCN2C(=O)c3ccccc3C2=O)s1`, 5.23% (inactive).
With `Cc1cc(C)c(S(=O)(=O)N2CCN(CCO)CC2)c(C)c1`, the growth inhibition was 4.04% (inactive).
Under `CCOC(=O)c1nn(-c2ccc3c(c2)CCN3C(C)=O)cc1O` stands -3.56% (inactive).
Under `CCN1CCN(C(c2ccccc2)c2sc3nc(C)nn3c2O)CC1` (centres undefined) stands 0.24% (inactive).
As for `Cc1ccc(O)c(-c2cc(C(F)(F)C(F)F)nc(-c3ccccc3)n2)c1`, the figure is -21.9% (inactive).
In the case of `COc1ccc(CN2CCCCC2C(=O)Nc2ccc(OC)c(OC)c2)cc1OC` (centres undefined), the growth inhibition is -10.9% (inactive).
Under `CCC(Sc1nncn1C)C(=O)Nc1nnc(-c2ccccc2Cl)s1` (centres undefined) stands -3.46% (inactive); under `COc1ccc(S(=O)(=O)NCC2CCC(C(=O)N3CCC4(CC3)OCCO4)CC2)cc1` (centres undefined), -5.13% (inactive).
Under `NC(=O)c1ccsc1NC(=O)c1ccco1` stands 7.15% (inactive); under `Cc1c(NC(=O)c2ccc3c(c2)OCO3)c(=O)n(-c2ccccc2)n1C`, -8.08% (inactive); under `CCN1CCCC1CNC(=O)c1cc2c(-c3ccc(Cl)cc3)nn(C)c2s1` (centres undefined), -7.45% (inactive).
As for `COc1cc(OC)c(Nc2cc(C)nc3nc(C)nn23)cc1Cl`, the figure is 4.72% (inactive); as for `O=C(O)COc1ccc2c(c1)OCCO2`, -7.81% (inactive).
As to `COc1cc2c(C(=O)NCc3ccccn3)cn(CC(C)C)c(=O)c2cc1OC`, the growth inhibition was -6.14% (inactive).
Consider `COc1cccc(N(CC(=O)Nc2cccc(F)c2)S(C)(=O)=O)c1`, for which the growth inhibition is -5.09% (inactive).
As for `O=C(C1CCN(S(=O)(=O)c2cccc3cccnc23)CC1)N1CCN(C2CCCC2)CC1`, the growth inhibition is -9.46% (inactive).
As for `CCC(=O)N1C(C(=O)O)CSC1c1ccc(OC)cc1` (centres undefined), the figure is -0.64% (inactive).
Under `c1ccc(OCCSc2ncnc3nc[nH]c23)cc1` stands 3.62% (inactive); under `Cc1onc(-c2ccccc2Cl)c1C(=O)NCc1ccc2c(c1)cc(C)n2C`, -6.07% (inactive).
Under `CN(C)c1nc(Oc2ccc(C(=O)OCC(=O)Nc3ccccc3)cc2)nc(N(C)C)n1` stands 5.09% (inactive); under `Cc1c(/C=N/n2cnnc2)c2ccccc2n1C`, -2.21% (inactive).
For the compound `CCOC(=O)CSc1ccc2nnc(-c3ccccc3)n2n1`, the growth inhibition is -8.02% (inactive).
Under `O=C(Oc1ccccc1)N1CCN(c2ccc(F)cc2)CC1` stands -11.1% (inactive).
As for `Cc1cc(Nc2cccc(C)c2C)n2nc(C)nc2n1`, the figure is -17% (inactive); as for `COc1ccc(N=C2SC(C(=O)O)CC(=O)N2C)cc1` (centres undefined), -5.94% (inactive); as for `CC(CCc1ccccc1)C(=O)NO` (centres undefined), -6.16% (inactive).
Under `Cc1cc(=O)[nH]c(SCc2cc(Cl)ccc2OC(F)F)n1` stands -4.67% (inactive); under `COc1ccc(OC)c(S(=O)(=O)n2nc(-c3ccccc3)cc2N)c1`, -6.75% (inactive); under `O=C(NCc1cn2ccccc2n1)c1ccc(Br)o1`, -7.75% (inactive).
Take `COc1ccc(N2CCN(C(=O)c3ccc(CS(=O)(=O)c4ccc(OC)cc4)o3)CC2)cc1`: the growth inhibition was -9.34% (inactive).
Under `COc1ccc(OC)c(NC(=O)CSc2nnc(Cn3c(=O)sc4ccccc43)n2C)c1` stands -10.2% (inactive).
